# tim10-1 inh – growth inhibitors of tim10-1 mutant yeast, primary screen, luminescence, uHTS | S. cerevisiae tim10-1 ts strain growth, BacTiter-Glo, 24 h | inhibition, % at 20 µM | 2.2% of 330,000 active;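 active = inhibition of at least 40%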;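 note: mutant grown at 25 °C; 0% = DMSO wells with yeast and 100% = wells holding no yeast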
# TIM10 inh – growth inhibitors of isogenic TIM10 control yeast, primary screen, counter-screen for tim10-1 yeast inhibitor project, luminescence, uHTS. S. cerevisiae TIM10 strain growth, BacTiter-Glo luminescence, 24 h. inhibition, % at 10 µM. 1.4% of 330,000 active. AID 463195, 2010;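 active = inhibition of 40% or more at the single tested concentration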;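 note: wild-type TIM10 isogenic control strain grown at permissive 25 °C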
# UPR CHOP act – activators of apoptotic CHOP UPR arm, primary screen, cell-based, CHO-CHOP luciferase reporter, luminescence, uHTS; 0.34% of 330,000 active; UPR activation; percent of tunicamycin response over DMSO baseline; activation, % at 10 µM;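 active = at 10 µM dose, activation of 40% or more, normalized to positive control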;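 note: 100% = tunicamycin at 10 µg/mL and 0% = DMSO alone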
#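 Assay system: CHO-CHOP cells, stable luciferase reporter of PERK-eIF2a-CHOP signalling / Buffer or medium: F12 plus 10% serum / Compound dosing: one dose, 10 µM in 0.5% DMSO / Times: 6 h compound treatment, 37 °C / Technique: luciferase luminescence / Read-out: % reporter activation, DMSO baseline versus tunicamycin full activation / Benchmarks: tunicamycin and DMSO controls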
# XBP1 UPR activ – activators of adaptive XBP1 UPR arm, primary screen, cell-based, CHO-XBP1 luciferase reporter, luminescence, uHTS; IRE1-XBP1 UPR activation; percent of tunicamycin response, DMSO as zero; activation, % at 20 µM; 0.33% of 330,000 active; AID 463104, 2010;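 active = versus positive control, 20 µM dose yields 30% or more activation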;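 note: 100% = tunicamycin at 10 µg/mL and 0% = DMSO only wells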
#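 Test system: CHO-XBP1 luciferase reporter cells | Buffer or medium: Serum-containing F12 medium, 10% FBS | Schedule: 6 h compound exposure at 37 °C, 5% CO2 | Detection: Steady-Glo luciferase glow luminescence, 10 min after reagent addition | Read-out basis: Activation, % of tunicamycin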
# tim23-1 inh – growth inhibitors of tim23-1 mutant yeast, primary screen, luminescence, uHTS | S. cerevisiae tim23-1 growth, BacTiter-Glo luminescence, 24 h | inhibition, % at 20 µM | 1.3% of 330,000 active;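 active = growth inhibition of the mutant yeast at or above 50%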;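 note: temperature-sensitive mutant grown at 25 °C; plate controls were DMSO-treated mutant yeast for no effect and medium wells lacking yeast for full effect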
# tim10-1 conf – growth inhibitors of tim10-1 mutant yeast, confirmation, single concentration, luminescence, S. cerevisiae; 56% of 7,400 active; S. cerevisiae tim10-1 ts strain growth, BacTiter-Glo, 24 h; AID 463213, 2010; shares compounds with tim10-1 inh; inhibition, % at 20 µM;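 active = inhibition of yeast growth at or above a set limit in either of two repeat tests at 20 µM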;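 note: tim10-1 mutant grown at permissive 25 °C to find synthetic lethal compounds; 0% = DMSO yeast wells and 100% = medium wells without yeast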
# tim10 confirm – growth inhibitors of wild-type TIM10 yeast, confirmation, counter-screen for tim10-1 synthetic lethality project, single concentration, luminescence, S. cerevisiae; shares compounds with TIM10 inh; S. cerevisiae tim10 strain growth, BacTiter-Glo luminescence, 24 h; inhibition, % at 10 µM; 63% of 4,600 active;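 active = inhibition of yeast growth at or above a set limit in either of two replicates at 10 µM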;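 note: this counterscreen used the strain with wild-type TIM10; 0% = yeast with DMSO and 100% = medium wells lacking yeast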
# tim23-1 conf – tim23-1 mutant yeast growth inhibitors, confirmation, luminescence, single concentration; shares compounds with tim23-1 inh; S. cerevisiae tim23-1 growth, BacTiter-Glo luminescence, 24 h; inhibition, % at 20 µM; 83% of 4,400 active; AID 463218, 2010;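 active = inhibition above about 39% in either of two replicate wells at 20 µM, limit read from the data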;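 note: temperature-sensitive tim23-1 mutant grown at 25 °C; 0% = DMSO wells with yeast and 100% = medium wells without yeast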
# Active calls of the source: *; . = no result shown. Only some compounds are listed: those with a hit (about 3.9% of all), similar ones and a draw of the others.
SMILES,tim10-1 inh,TIM10 inh,UPR CHOP act,XBP1 UPR activ,tim23-1 inh,tim10-1 conf,tim10 confirm,tim23-1 conf
COc1ccc(CNC(=O)c2ccc(N3CCOCC3)c([N+](=O)[O-])c2)cc1,2,-14,4,0,0,.,.,.
COc1ccc(-n2c(SC(C)C(=O)Nc3ccc(NC(C)=O)cc3)nc3ccccc3c2=O)cc1OC (stereo not drawn),9,7,1,-5,3,.,.,.
COc1ccc(S(=O)(=O)N2CCC(C(=O)Nc3cc(Cl)ccc3N3CCOCC3)CC2)cc1OC,14,-1,2,3,2,.,.,.
O=C(/C=C/c1ccccc1Cl)c1ccc(O)cc1,40*,38,3,6,63*,29,.,59*
COC(=O)CSc1nc(N)c2c3c(sc2n1)CCCC3,10,8,-1,1,29,.,.,.
Cc1c(C(=O)Nc2ccc(C(=O)Nc3ccccc3)cc2)cccc1[N+](=O)[O-],-15,6,4,0,-2,.,.,.
CC(=O)Oc1cc2c3c(c1)/C(=C1/SC(=S)NC1=O)C(=O)N3C(C)(C)C=C2C,26,6,-1,-2,37,.,.,.
CCOc1c(C)cc(S(=O)(=O)NCc2ccccn2)c(C)c1C,3,-7,1,-5,17,.,.,.
COc1ccc2c3n(nc2c1)CCN=C3c1cc(Cl)c(N)c(Cl)c1,42*,29,2,5,55*,18,.,51*
Cc1cc(=O)oc2cc(OCC(=O)N3CC[C@@]4(O)CCCC[C@H]4C3)c(Cl)cc12,11,0,-1,-2,-7,.,.,.
N#C/C(=C\c1cccnc1)C(=O)Nc1ccc(Cl)cc1,61*,61*,-2,-3,76*,26,38*,66*
COc1ccccc1C/C(N)=N/OC(=O)c1cccc([N+](=O)[O-])c1,52*,81*,2,-2,70*,41*,86*,67*
CCCCCCCCC/C(=N\O)c1ccccn1,48*,72*,5,2,65*,17,-3,70*
Clc1cccc(Cl)c1/C=C/c1nc2ccccc2[nH]1,45*,65*,3,4,85*,34*,53*,88*
Cc1nc2nc(NC(=O)c3ccco3)nn2c(C)c1Cl,9,7,2,-4,9,.,.,.
COc1cccc(CSc2nc3ccccc3cc2C=O)c1,49*,46*,0,19,71*,44*,53*,78*
COC(=O)C1=C(C)OC(N)=C(C#N)C1c1cc2cccc(C)c2nc1Cl (stereo not drawn),44*,29,0,3,64*,29,.,58*
CCCCCCC(=O)N/N=C/c1ccc(Br)cc1,50*,34,2,-1,73*,33*,.,73*
O=C(Nc1ccc(O)cc1)c1ccccc1OCc1ccccc1,45*,37,3,8,53*,30,.,53*
COc1ccc(C2CC2/C(C)=N/OC(=O)c2cccs2)cc1 (stereo not drawn),66*,65*,2,2,78*,45*,86*,81*
COc1ccc(CC(=O)O/N=C(\N)c2ccccn2)cc1OC,24,4,4,-1,-1,.,.,.
COc1cc2c(cc1OC)C(c1ccc(-c3ccc(Cl)c(Cl)c3)o1)=NCC2,56*,37,1,5,57*,44*,.,54*
Cc1cccc(/C(N)=N/OC(=O)c2cccs2)c1,65*,79*,5,0,81*,57*,73*,76*
Cc1ccc(-c2csc(NC(=O)c3cccc(C)c3)c2C(=O)O)cc1,72*,83*,6,-2,83*,84*,90*,89*
CCSc1ccccc1C(=O)n1nnc2ccccc21,55*,39,5,-1,59*,49*,.,70*
SMILES,tim10-1 inh,TIM10 inh,UPR CHOP act,XBP1 UPR activ,tim23-1 inh,tim10-1 conf,tim10 confirm,tim23-1 conf
CC(=O)CSc1nc2ccc(Nc3nc(N4CCOCC4)nc(N4CCOCC4)n3)cc2s1,27,8,1,2,32,.,.,.
CCOC(=O)C1CCCN(C(=O)CN2C(=O)COc3ccc(C(C)(C)C)cc32)C1 (stereo not drawn),30,23,2,5,31,.,.,.
O=C(Cn1c(CO)nc2ccccc21)Nc1ccc2c(c1)OCCCO2,1,3,-1,-3,4,.,.,.
Cc1cccc(NC(=O)CN(C)C(=O)C2CCCC2)c1C,3,6,-3,-1,-10,.,.,.
Cc1cc(=O)c(C(=O)O)nn1-c1ccccc1Cl,-14,8,0,3,9,.,.,.
COc1ccccc1C/C(N)=N/OC(=O)c1cccs1,64*,59*,0,5,77*,53*,61*,64*
CCc1cc(C(=O)N2CCCC(CNC(=O)c3ccc(-c4ccccc4)cc3)C2)no1 (stereo not drawn),39,1,1,-2,35,.,.,.
Cc1cccc(/C(N)=N/OC(=O)CCCc2ccccc2)c1,61*,53*,-2,-1,59*,57*,45*,59*
Cc1ccc(NC(=O)Nc2c(C)[nH]c(=O)[nH]c2=O)cc1Cl,-3,-2,0,4,8,.,.,.
Cc1ccc(-c2csc(NC(=O)c3ccc(Br)cc3)c2C(=O)O)cc1,81*,82*,4,3,84*,82*,93*,89*
Cc1ccc([N+](=O)[O-])cc1-c1[nH]c(-c2ccc(O)c(O)c2)nc1-c1ccccc1,28,9,16,6,-10,.,.,.
Cc1csc(=O)n1CC(=O)Nc1ccc(C(C)C)cc1,24,27,1,2,24,.,.,.
CCCN1C(=O)/C(=C/c2nc3ccccc3c(=O)[nH]2)c2ccccc21,51*,42*,3,3,52*,36*,16,55*
Cc1nc2ccccc2n1/N=C/c1ccc([N+](=O)[O-])s1,76*,62*,15,8,55*,30,-8,63*
O=C(O)c1ccc(OCC(O)Cn2c3ccccc3c3ccccc32)cc1 (stereo not drawn),2,-13,-2,-3,6,.,.,.
